The source made the active and inactive calls. The calls are words filed in the database; no cut-off is given here.
Columns and labels:
[1] = test system: CAL-27; assay: Potentiation of 0.316 uM cisplatin-induced cytotoxicity against human CAL27 cells assessed as decrease in cell viability by measuring combination index at 500 nM preincubated for 48 hrs followed by cisplatin treatment measured after 72 hrs by MTT assay
[2] = test system: CAL-27; assay: Potentiation of cisplatin-induced cytotoxicity against human CAL27 cells assessed as fold reduction in cisplatin IC50 at 1 uM preincubated for 48 hrs followed by cisplatin treatment measured after 72 hrs by MTT assay relative to cisplatin alone; format: functional
Procedure, shortened: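 Cells were preincubated 48 h with HDAC inhibitor, then cisplatin was added over a concentration range for 72 h, with MTT read-out. Shift factor is cisplatin-alone IC50 divided by combination IC50. Data are mean ± SEM of pooled data from at least three independent experiments, each in triplicate. Significance was by t test (p < 0.05).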

[3] = test system: CAL-27; assay: Potentiation of 0.316 uM cisplatin-induced cytotoxicity against human CAL27 cells assessed as decrease in cell viability by measuring combination index at 1500 uM preincubated for 48 hrs followed by cisplatin treatment measured after 72 hrs by MTT assay; format: functional; conditions: in the assay text read “at 1500 nM” for “at 1500 uM”
Procedure, shortened: (§1)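 Cal27 and cisplatin-resistant Cal27CisR cells were preincubated with the HDAC inhibitor for 48 h, then given cisplatin in combination. Viability was read by MTT after 72 h. The combination index was computed by the Chou–Talalay method: CI > 1 is antagonism, CI = 1 is additive, and CI < 0.9 is synergism. Points with fraction affected below 0.20 were flagged.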

[4] = test system: CAL-27; assay: Potentiation of 0.316 uM cisplatin-induced cytotoxicity against human CAL27 cells assessed as decrease in cell viability measuring combination index at 2000 uM preincubated for 48 hrs followed by cisplatin treatment measured after 72 hrs by MTT assay; format: functional; conditions: in the assay text read “at 2000 nM” for “at 2000 uM”
Procedure, shortened: as §1

[5] = test system: CAL-27; assay: Potentiation of 1 uM cisplatin-induced cytotoxicity against human CAL27 cells assessed as decrease in cell viability by measuring combination index at 1000 uM preincubated for 48 hrs followed by cisplatin treatment measured after 72 hrs by MTT assay; format: functional; conditions: in the assay text read “at 1000 nM” for “at 1000 uM”
Procedure, shortened: as §1

[6] = test system: CAL-27; assay: Potentiation of 1 uM cisplatin-induced cytotoxicity against human CAL27 cells assessed as decrease in cell viability by measuring combination index at 1500 uM preincubated for 48 hrs followed by cisplatin treatment measured after 72 hrs by MTT assay; format: functional; conditions: in the assay text read “at 1500 nM” for “at 1500 uM”
Procedure, shortened: as §1

[7] = test system: CAL-27; assay: Potentiation of 2 uM cisplatin-induced cytotoxicity against human CAL27 cells assessed as decrease in cell viability by measuring combination index at 900 uM preincubated for 48 hrs followed by cisplatin treatment measured after 72 hrs by MTT assay; format: functional; conditions: in the assay text read “at 900 nM” for “at 900 uM”
Procedure, shortened: (§2)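 HDAC inhibitor was added 48 h before cisplatin, then cells were exposed to cisplatin for 72 h and viability was read by MTT assay. Combination index was computed by the Chou–Talalay method: CI > 1 is antagonism, CI = 1 additive, CI < 0.9 synergism. Points with fraction affected below 0.20 were flagged.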

[8] = test system: CAL-27; assay: Potentiation of 5 uM cisplatin-induced cytotoxicity against human CAL27 cells assessed as decrease in cell viability by measuring combination index at 900 uM preincubated for 48 hrs followed by cisplatin treatment measured after 72 hrs by MTT assay; format: functional; conditions: in the assay text read “at 900 nM” for “at 900 uM”
Procedure, shortened: as §2

[9] = test system: CAL-27; assay: Potentiation of 5 uM cisplatin-induced cytotoxicity against human CAL27 cells assessed as decrease in cell viability by measuring combination index at 2000 uM preincubated for 48 hrs followed by cisplatin treatment measured after 72 hrs by MTT assay; format: functional; conditions: in the assay text read “at 2000 nM” for “at 2000 uM”
Procedure, shortened: as §2

[10] = molecular target: T1, Histone deacetylase 1/6 (Homo sapiens) (UniProt Q13547+Q9UBN7); assay: Inhibition of HDAC1/HDAC6 in human Cal27CisR cells assessed as potentiation of 5 uM cisplatin-induced cytotoxicity by measuring combination index at 1000 uM preincubated for 48 hrs followed by cisplatin treatment measured after 72 hrs by MTT assay; format: cell-based
Procedure, shortened: as §1

[11] = test system: Cal27CisR; assay: Induction of apoptosis in human Cal27CisR cells at 0.5 uM for 48 hrs by propidium iodide dye-based flow cytometry; format: functional, cell-based
[12] = molecular target: T1, Histone deacetylase 1/6 (Homo sapiens); assay: Inhibition of HDAC1/HDAC6 in human Cal27CisR cells assessed as potentiation of 20 uM cisplatin-induced cytotoxicity by measuring combination index at 900 nM preincubated for 48 hrs followed by cisplatin treatment measured after 72 hrs by MTT assay
[13] = molecular target: T1, Histone deacetylase 1/6 (Homo sapiens); assay: Inhibition of HDAC1/HDAC6 in human Cal27CisR cells assessed as potentiation of 10 uM cisplatin-induced cytotoxicity by measuring combination index at 1000 nM preincubated for 48 hrs followed by cisplatin treatment measured after 72 hrs by MTT assay
[14] = molecular target: T1, Histone deacetylase 1/6 (Homo sapiens); assay: Inhibition of HDAC1/HDAC6 in human Cal27CisR cells assessed as potentiation of 10 uM cisplatin-induced cytotoxicity by measuring combination index at 1500 nM preincubated for 48 hrs followed by cisplatin treatment measured after 72 hrs by MTT assay
[15] = molecular target: T1, Histone deacetylase 1/6 (Homo sapiens); assay: Inhibition of HDAC1/HDAC6 in human Cal27CisR cells assessed as potentiation of 10 uM cisplatin-induced cytotoxicity by measuring combination index at 2000 nM preincubated for 48 hrs followed by cisplatin treatment measured after 72 hrs by MTT assay
[16] = molecular target: T1, Histone deacetylase 1/6 (Homo sapiens); assay: Inhibition of HDAC1/HDAC6 in human Cal27CisR cells assessed as potentiation of 20 uM cisplatin-induced cytotoxicity by measuring combination index at 1000 nM preincubated for 48 hrs followed by cisplatin treatment measured after 72 hrs by MTT assay
[17] = molecular target: T1, Histone deacetylase 1/6 (Homo sapiens); assay: Inhibition of HDAC1/HDAC6 in human Cal27CisR cells assessed as potentiation of 3.16 uM cisplatin-induced cytotoxicity by measuring combination index at 2000 nM preincubated for 48 hrs followed by cisplatin treatment measured after 72 hrs by MTT assay
[18] = test system: CAL-27; assay: Potentiation of 2 uM cisplatin-induced cytotoxicity against human CAL27 cells assessed as decrease in cell viability by measuring combination index at 100 uM preincubated for 48 hrs followed by cisplatin treatment measured after 72 hrs by MTT assay; format: functional; conditions: in the assay text read “at 100 nM” for “at 100 uM”
Procedure, shortened: as §2

[19] = test system: CAL-27; assay: Potentiation of cisplatin-induced apoptosis in human CAL27 cells at 0.5 uM preincubated for 48 hrs followed by cisplatin treatment for 6 hrs measured after 24 hrs by propidium iodide dye-based flow cytometry (reference value: 21.8%); format: functional

T1 sequence (Q13547 whole entry, looked up): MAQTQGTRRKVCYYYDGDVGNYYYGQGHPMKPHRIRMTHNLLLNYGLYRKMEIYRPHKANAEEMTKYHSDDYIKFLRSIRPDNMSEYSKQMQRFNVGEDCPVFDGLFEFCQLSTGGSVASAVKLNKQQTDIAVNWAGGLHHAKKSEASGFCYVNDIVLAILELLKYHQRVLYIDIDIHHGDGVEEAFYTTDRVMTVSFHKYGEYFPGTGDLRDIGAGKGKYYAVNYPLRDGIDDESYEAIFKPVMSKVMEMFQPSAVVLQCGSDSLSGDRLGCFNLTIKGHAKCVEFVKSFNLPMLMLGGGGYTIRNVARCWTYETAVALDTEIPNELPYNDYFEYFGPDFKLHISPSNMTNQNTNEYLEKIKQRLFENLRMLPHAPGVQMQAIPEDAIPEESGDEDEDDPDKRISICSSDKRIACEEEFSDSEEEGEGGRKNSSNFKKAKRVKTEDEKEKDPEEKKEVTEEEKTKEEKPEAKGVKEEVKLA
T1 sequence (Q9UBN7 whole entry, looked up): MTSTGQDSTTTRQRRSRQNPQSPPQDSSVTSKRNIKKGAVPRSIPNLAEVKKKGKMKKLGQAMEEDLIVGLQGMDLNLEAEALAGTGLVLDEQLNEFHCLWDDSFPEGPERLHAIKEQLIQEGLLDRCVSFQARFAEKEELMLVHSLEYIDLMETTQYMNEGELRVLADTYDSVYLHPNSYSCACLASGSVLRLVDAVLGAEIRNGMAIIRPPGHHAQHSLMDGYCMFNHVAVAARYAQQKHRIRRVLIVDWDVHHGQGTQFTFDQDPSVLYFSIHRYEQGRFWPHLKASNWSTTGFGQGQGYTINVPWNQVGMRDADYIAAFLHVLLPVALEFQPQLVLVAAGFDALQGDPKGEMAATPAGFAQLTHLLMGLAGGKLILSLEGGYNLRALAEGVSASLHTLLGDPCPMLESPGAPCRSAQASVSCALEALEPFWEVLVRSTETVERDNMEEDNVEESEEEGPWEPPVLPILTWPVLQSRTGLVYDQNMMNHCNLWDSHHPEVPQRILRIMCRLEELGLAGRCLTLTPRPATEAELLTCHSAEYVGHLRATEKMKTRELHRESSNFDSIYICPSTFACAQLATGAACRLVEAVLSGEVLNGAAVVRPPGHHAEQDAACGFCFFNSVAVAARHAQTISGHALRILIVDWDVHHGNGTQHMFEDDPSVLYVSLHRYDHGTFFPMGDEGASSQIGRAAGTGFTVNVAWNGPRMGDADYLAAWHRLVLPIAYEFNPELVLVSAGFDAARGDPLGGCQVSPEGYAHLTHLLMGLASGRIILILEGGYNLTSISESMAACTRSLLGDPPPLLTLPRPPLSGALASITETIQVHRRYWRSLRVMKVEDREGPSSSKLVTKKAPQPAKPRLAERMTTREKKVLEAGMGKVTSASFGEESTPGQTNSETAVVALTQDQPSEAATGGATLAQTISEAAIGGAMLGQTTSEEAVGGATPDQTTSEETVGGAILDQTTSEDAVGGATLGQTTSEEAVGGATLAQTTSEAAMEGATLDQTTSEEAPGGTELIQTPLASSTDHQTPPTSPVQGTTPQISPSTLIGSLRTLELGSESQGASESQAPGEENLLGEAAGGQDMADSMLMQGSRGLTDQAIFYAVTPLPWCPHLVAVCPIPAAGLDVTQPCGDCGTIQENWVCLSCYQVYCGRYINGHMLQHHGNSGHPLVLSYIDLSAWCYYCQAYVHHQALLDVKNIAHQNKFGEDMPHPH

SMILES: COc1cc(NC(=O)NOCCCCCC(=O)NO)c2nccc(C)c2c1
- CI [1]: <0.2

SMILES: COc1cc(NC(=O)NOCCCCCC(=O)NO)c2ncccc2c1
- fold change (FC) [2]: 7.1
- CI [3]: 0.82
- CI [4]: 0.92
- CI [5]: 0.5
- CI [6]: 0.64
- CI [7]: 0.4
- CI [8]: 0.37
- CI [9]: 0.66
- CI [10]: 0.43
- Activity [11]: inactive
- CI [12]: 0.49
- CI [13]: 0.49
- CI [14]: 0.51
- CI [15]: 0.65
- CI [16]: 0.48
- CI [17]: 0.6

SMILES: COc1cc(NC(=O)NOCCCCCC(=O)NO)c2nc(OC)cc(C)c2c1
- CI [18]: 0.31
- Activity [19]: 33.3%

Source: ChEMBL document CHEMBL4014350, “Alkoxyurea-Based Histone Deacetylase Inhibitors Increase Cisplatin Potency in Chemoresistant Cancer Cell Lines” (J Med Chem, 2017)
